Article PMC3559019 (Chemistry & biology, 2013)

Tests used:
[1] = target: c-Src (Homo sapiens, UniProt P12931); test: In vitro kinase assay, c-Src; assay type: biochemical
[2] = target: Lck (Homo sapiens, UniProt P06239); test: In vitro kinase assay, Lck; assay type: biochemical
[3] = target: Lyn (Homo sapiens, UniProt P07948); test: In vitro kinase assay, Lyn; assay type: biochemical
[4] = test system: Nef-defective (ΔNef) HIV-1 NL4-3; test: Nef-defective HIV-1 replication in CEM-T4 cells; assay type: cell-based
[5] = test system: HIV-1 NL4-3; test: HIV-1 infectivity in TZM-bl reporter cells; assay type: cell-based; settings: luciferase 48 h
[6] = test system: Nef-dependent SFK activation; test: Endogenous SFK activation in HIV-infected CEM-T4 cells; assay type: cell-based; settings: 1.0 μM
How it was run: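 CEM-T4 cells (1 × 10^5) were infected with 50 pg p24 equivalents/ml wild-type HIV-1 NL4-3, ΔNef mutant or Nef chimeras in 10 ml, with test compound (1 μM) or DMSO carrier. Cells were lysed 8 days later and SFKs were immunoprecipitated with a pan-specific antibody. Immunoblots used an anti-pY418 activation-loop antibody. Lysates were blotted for Gag, Nef and actin (loading control). Uninfected cells were included.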

[7] = test system: HIV-1 Nef Asn126 mutants (Ala, Leu, Gln); test: Surface plasmon resonance, Nef Asn126 mutants; assay type: binding; settings: SPR, B9 10 μM
[8] = test system: SIV quasispecies ΔB670; test: SIV replication in CEM-174 cells; assay type: cell-based; settings: Simian immunodeficiency virus, CEM174, 120 h, read-out: IC50, SIV replication
How it was run: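 CEM-174 cells received test compound in DMSO over a range of concentrations, 1 h before infection with the pathogenic SIV quasispecies ΔB670. Replication was measured 5 d later as p27 Gag protein by ELISA.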

[9] = test system: SIV ΔB670; test: SIV infectivity in TZM-bl reporter cells; assay type: cell-based; settings: Simian immunodeficiency virus, read-out: IC50, SIV infectivity
How it was run: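 TZM-bl reporter cells (2.5 × 10^4/well) were plated 8 h before infection to adhere. Test compound was pre-incubated with SIV ΔB670 for 4 h, then added to the cells (final 200 μl). After 48 h at 37 °C, cells were washed with PBS and lysed. Infectivity was read as luciferase luminescence.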

[10] = target: Nef dimerization (Human immunodeficiency virus type 1 group M subtype B, UniProt P03407); test: BiFC assay for Nef dimerization in 293T cells; assay type: cell-based, HIV-1; settings: 1–6 μM, 48 h
Chain of Nef dimerization (P03407 whole entry): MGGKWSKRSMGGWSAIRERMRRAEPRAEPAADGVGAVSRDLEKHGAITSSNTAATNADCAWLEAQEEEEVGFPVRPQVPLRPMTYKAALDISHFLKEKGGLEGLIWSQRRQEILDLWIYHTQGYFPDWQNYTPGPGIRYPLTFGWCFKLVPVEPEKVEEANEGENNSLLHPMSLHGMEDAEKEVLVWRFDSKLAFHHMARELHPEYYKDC

Chain of c-Src (P12931 whole entry, species assumed): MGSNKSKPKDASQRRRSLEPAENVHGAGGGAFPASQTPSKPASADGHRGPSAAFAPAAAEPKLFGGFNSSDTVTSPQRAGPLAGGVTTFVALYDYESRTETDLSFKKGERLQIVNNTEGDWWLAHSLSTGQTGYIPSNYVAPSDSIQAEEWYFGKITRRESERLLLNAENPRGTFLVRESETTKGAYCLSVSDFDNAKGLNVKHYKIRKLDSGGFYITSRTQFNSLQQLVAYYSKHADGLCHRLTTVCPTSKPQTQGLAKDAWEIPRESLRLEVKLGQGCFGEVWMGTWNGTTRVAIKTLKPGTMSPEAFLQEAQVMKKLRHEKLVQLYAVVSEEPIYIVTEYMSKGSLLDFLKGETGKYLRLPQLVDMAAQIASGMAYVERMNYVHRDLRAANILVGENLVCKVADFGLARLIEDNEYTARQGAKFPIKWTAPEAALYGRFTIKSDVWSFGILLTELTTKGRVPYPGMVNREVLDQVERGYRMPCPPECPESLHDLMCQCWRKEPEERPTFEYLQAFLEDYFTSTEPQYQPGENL
Chain of Lyn (P07948 whole entry, species assumed): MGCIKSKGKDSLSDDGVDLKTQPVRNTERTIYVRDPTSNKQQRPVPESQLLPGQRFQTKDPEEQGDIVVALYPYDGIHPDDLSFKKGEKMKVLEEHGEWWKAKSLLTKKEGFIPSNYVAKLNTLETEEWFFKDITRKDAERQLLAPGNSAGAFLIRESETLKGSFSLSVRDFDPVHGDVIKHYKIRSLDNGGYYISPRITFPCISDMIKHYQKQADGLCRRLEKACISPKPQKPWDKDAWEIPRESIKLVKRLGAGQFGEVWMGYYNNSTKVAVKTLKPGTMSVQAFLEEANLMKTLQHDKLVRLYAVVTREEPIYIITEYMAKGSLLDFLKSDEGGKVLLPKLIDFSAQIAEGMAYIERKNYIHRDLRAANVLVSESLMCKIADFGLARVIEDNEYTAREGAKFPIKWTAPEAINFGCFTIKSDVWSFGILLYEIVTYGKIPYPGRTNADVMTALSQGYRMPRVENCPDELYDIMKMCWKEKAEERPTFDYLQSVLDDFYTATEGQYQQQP
Chain of Lck (P06239 whole entry, species assumed): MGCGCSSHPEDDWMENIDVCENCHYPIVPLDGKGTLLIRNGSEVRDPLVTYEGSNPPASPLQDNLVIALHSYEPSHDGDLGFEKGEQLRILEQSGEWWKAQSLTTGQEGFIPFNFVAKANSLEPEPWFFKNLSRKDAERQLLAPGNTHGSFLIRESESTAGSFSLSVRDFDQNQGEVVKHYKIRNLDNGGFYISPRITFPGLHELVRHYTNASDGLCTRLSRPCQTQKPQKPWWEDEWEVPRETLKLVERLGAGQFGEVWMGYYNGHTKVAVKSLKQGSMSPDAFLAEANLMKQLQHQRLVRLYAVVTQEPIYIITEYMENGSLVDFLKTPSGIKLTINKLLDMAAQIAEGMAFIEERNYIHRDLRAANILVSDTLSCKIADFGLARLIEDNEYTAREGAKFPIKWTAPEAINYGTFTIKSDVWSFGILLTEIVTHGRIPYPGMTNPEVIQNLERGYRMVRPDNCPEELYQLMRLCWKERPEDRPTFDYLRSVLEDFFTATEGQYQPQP

Work on `NC(=S)n1nc(-c2ccc([N+](=O)[O-])cc2)c(/N=N/c2cccc(Cl)c2)c1O` [B9, (E)-4-((3-chlorophenyl)diazenyl)-5-hydroxy-3-(4-nitrophenyl)-1H-pyrazole-1-carbothioamide] yielded an IC50 [1] greater than 20000 nM, an IC50 [2] greater than 20000 nM and an IC50 [3] greater than 20000 nM. The “Effect on Nef-defective HIV replication (chimera experiment)” value ([4]; 0.3 and 1.0 μM, 10 days) was “no effect”, the “Effect on replication of Nef-defective HIV-1” value ([4]; highest concentration tested 3.0 μM) was “unaffected” and the “Nef-mediated enhancement of HIV-1 infectivity” value [5] was “inhibited Nef-mediated enhancement of HIV-1 infectivity in a concentration-dependent manner”. For the same molecule, the “Nef-dependent SFK activation (pY418)” value [6] was “completely inhibited”, the “Binding to Nef Asn126 mutants” value [7] was “none of these mutants demonstrated detectable binding” and the IC50 [8] was roughly 1000 nM. The IC50 [9] was roughly 3000 nM and the “Nef BiFC signal (Nef dimerization)” value [10] was “concentration-dependent loss”.
